# Source: PubChem (Sanford-Burnham Center for Chemical Genomics)
# A selection: hits, their analogues and other compounds. The true share with any hit is near 1.9%.
# STEP block: blocks human striatal-enriched tyrosine phosphatase | 360,000 tested, 0.25% active | AID 588621 | recombinant STEP, OMFP fluorogenic substrate, fluorescence | P54829 | inhibition, % at 20 µM;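 active means inhibition at 20 µM, scaled per plate between control wells, above about 37%, limit read from the data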;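 further: 0% = DMSO with enzyme and substrate and 100% = substrate only without enzyme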
#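 System: STEP (striatal-enriched tyrosine phosphatase) enzyme, cell-free; medium: Bis-Tris pH 6.0 buffer with DTT, detergent; dosing: 20 µM, 1% DMSO; times: reaction 20 min, ambient temperature; detection: fluorescence, 480/540 nm; read-out basis: normalized % inhibition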
# FAS-TE inh: blocks the thioesterase domain of human fatty acid synthase | 360,000 tested, 0.67% active | P49327 | AID 602261 | recombinant FAS-TE, OMFH fluorogenic substrate, fluorescence endpoint | inhibition, % at 15 µM;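 active means compounds whose normalised, plate-corrected inhibition of enzyme fluorescence in the single-dose primary screen is 50% or more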;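 further: 0% = DMSO with enzyme and 100% = substrate without enzyme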
# Scp1 inh: Scp-1 (human) phosphatase inhibition. inhibition, % at 20 µM. Q9GZU7. 340,000 tested, 0.88% active. Recombinant Scp1, phosphopeptide, malachite green phosphate absorbance. AID 493091;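 active means inhibition above about 50% at 20 µM, limit read from the data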;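 further: plate controls were DMSO wells with enzyme for no effect and wells lacking enzyme for full effect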
#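 Assay system: SCP-1 catalytic fragment, aa 76-261 | Buffer or medium: Tris acetate buffer pH 5.5 with MgCl2 and Tween-20 | Compound: One concentration, 20 µM, with 1.0% DMSO | Also added: Phospho 17-mer peptide substrate | Signal: Absorbance at 630 nm | Incubation: 45 min enzyme reaction at room temperature | Measure: % inhibition of SCP-1 phosphate liberation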
# LMPTP block: blocks human LMPTP phosphatase; AID 651560; P24666; inhibition, % at 20 µM; recombinant LMPTP-A, OMFP fluorogenic substrate, fluorescence intensity; 360,000 tested, 0.22% active;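 active means compounds that cut the enzyme signal by at least half of the control window in the single-dose screen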;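 further: plate controls were DMSO wells with enzyme plus substrate for no effect and substrate without enzyme for full effect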
#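 Assay system: LMPTP-A, protein tyrosine phosphatase of low molecular weight / Medium: pH 6.0 Bis-Tris buffer with DTT and Triton X-100 / Schedule: 50 min enzyme reaction at room temperature, protected from light / Measured by: endpoint fluorescence intensity from OMFP dephosphorylation / Read-out basis: % inhibition relative to no-enzyme and uninhibited control wells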
# SUMO1 PPI mod: alters human SUMO1 binding to SIM partners; inhibition, % at 20 µM; P63165; 360,000 tested, 0.33% active; SUMO1 binding to a labelled peptide, TR-FRET, 1 h; AID 602429; in the data active means inhibition above about 37%
# * hit, by the source's call; · = no result given.
SMILES,STEP block,FAS-TE inh,Scp1 inh,LMPTP block,SUMO1 PPI mod
C=C1c2cccc(O)c2C(=O)C2C(=O)[C@]3(O)C(=O)C(C(N)=O)C(=O)[C@@H](N(C)C)[C@@H]3[C@@H](O)[C@H]12 (some centres not stated),53*,-2,60*,81*,73*
Nc1ccc(Br)c2c1C(=O)c1ccccc1C2=O,·,·,-7,·,·
CCCC(=O)N(CCN1CCOCC1)c1nc2c(F)cc(F)cc2s1,1,8,13,0,1
COc1ccc(CCC(=O)Nc2c(-c3ccc(N(C)C)cc3)[nH][nH]c2=O)cc1,8,37,·,13,47*
CCOc1ccc2nc3cc(N=Nc4ccc(N)nc4N)ccc3c(N)c2c1,66*,3,0,72*,116*
O=C(O)c1cc(-c2ccco2)nn1-c1ccc(Cl)cc1,11,0,67*,11,25
CC(C)[C@H](NS(=O)(=O)c1ccccc1F)C(=O)OCC(=O)Nc1cccc(S(N)(=O)=O)c1,2,-8,-15,-1,1
CC(C)(C(=O)N1CCC1(C)C(=O)NS(=O)(=O)c1cccc(Cl)c1)c1ccccc1 (configuration not stated),-2,-8,·,-2,3
COc1ccc(NC(=O)Nc2cc3oc4ccccc4c3cc2OC)cc1,-5,14,-8,1,59*
CCC(=O)n1nc(-c2ccc(Cl)cc2)nc1N,1,-4,-1,0,-2
CCN(CC)CCOC(=O)c1ccc(N/C=C(/C#N)c2nc(-c3ccc(OC)cc3)cs2)cc1,11,11,11,4,81*
COc1ccc(-c2noc3c2-c2nc(-c4ccccc4Cl)sc2CC3)cc1,2,26,-17,2,-1
O=C1CNc2cc(Cl)ccc2N1,-2,-7,·,0,-14
O=C1NC(=O)/C(=C\c2ccc(O)cc2O)S1,1,-6,53*,32,10
COc1ccc(-c2ccc(NS(=O)(=O)c3cc([N+](=O)[O-])c(C)c([N+](=O)[O-])c3)cc2)nn1,0,59*,9,2,-17
COc1ccc(NC(=O)C2(C)CCN2Cc2cccc(OC)c2F)cc1OC (configuration not stated),-2,4,·,1,-1
Cc1c(C)c2ccc(OCC(=O)Nc3ccccn3)cc2oc1=O,0,-4,6,0,55*
O=C(N/N=C/C(Cl)=C/c1ccc([N+](=O)[O-])cc1)C(=O)Nc1ccccc1C(=O)O,4,8,40,2,1
C[C@@H](NC(=O)/C(C#N)=C/c1ccc(O)c(O)c1)c1ccccc1,0,-1,-9,-1,-20
COCCN(C(=O)COC(=O)c1cc2c(s1)CCC2)c1c(N)n(Cc2ccccc2)c(=O)[nH]c1=O,96*,3,88*,72*,112*
Cc1ccc(/C=C2\SC(=S)N(CCCC(=O)Nc3cccc(C(=O)O)c3)C2=O)cc1,7,6,40,2,-10
CC[n+]1c(/C=C/C=C/N(C(C)=O)c2ccccc2)sc2cc(OC)ccc21,·,·,61*,·,·
O=C(Nc1ccc(N2CCOCC2)cc1)c1ccc2nc(-c3ccco3)c(-c3ccco3)nc2c1,2,-7,12,4,-3
COC(=O)[C@]12CCCCC=C1N(CCc1ccc(OC)c(OC)c1)C(=O)[C@H](CC(=O)NCCc1ccccc1OC)C2,·,·,·,0,-4
CCOC(=O)N1CCN(C(=O)CSc2nc3ccccc3c(=O)n2-c2ccccc2)CC1,-6,-8,-8,-1,2
SMILES,STEP block,FAS-TE inh,Scp1 inh,LMPTP block,SUMO1 PPI mod
COC(=O)C1C(=O)C2=C(CC1C)NC(=O)CC2c1ccc(O)c(OC)c1 (configuration not stated),-1,-4,4,0,2
Cc1cc(-c2ccccc2)nc(Nc2nc3c(C)cccc3c(=O)[nH]2)n1,0,3,-8,7,53*
OC1CCN(Cc2nc(Cc3ccccc3Cl)no2)CC1,-2,-8,-7,-1,45*
CC[n+]1c(/C=C(\C)Nc2ccccc2)sc2ccccc21,1,-6,79*,1,-1
CCCN(C)C1CN(Cc2cn(Cc3ccccc3)nn2)S(=O)(=O)C1 (configuration not stated),·,-15,·,0,1
O=c1[nH][nH]c2c1C(c1ccc(Cl)c(Cl)c1)OC(CCc1ccccc1)C2 (configuration not stated),·,-63,·,2,5
